Among all 330,000 compounds or so, about 780 (0.24%) were called active. The entries come from a sample that favours actives as a whole. Unmarked numbers belong to inactive results.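 The calls were made as follows: active = activation factor of at least 2 at 20 µM; inactive = the rest.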

This assay relates to intestinal alkaline phosphatase [Mus musculus]. The assay is described as follows: mouse intestinal phosphatase enzyme activation – biochemical, luminescence, uHTS, primary screen (AID 2805). To be noted: muIAP, CDP-Star luminescence, 30 min; at 10 µM; stronger effect = higher value; 1 = vehicle-only enzyme signal, 0 = enzyme-free wells. In a few lines:
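Assay system: mouse IAP enzyme; Reagent: CDP-Star chemiluminescent phosphatase substrate; Compound: DMSO-dissolved test compounds; Incubation: 30 min, room temperature; Technique: luminescence from enzymatic CDP-Star hydrolysis; Controls: DMSO-only wells and no-enzyme negative control.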
For `OCCCN1c2ccccc2Nc2nnc(-c3ccccc3)cc21`, the activation factor was 2.5 (active). The same measure for `COc1ccccc1-c1nn(Cc2ccccc2)cc1C(=O)N1CCN(c2ncccn2)CC1`: 0.95; for `COC(=O)c1cc(S(=O)(=O)NCC2CCN(Cc3ccc(Cl)cc3)CC2)cn1C`: 1.12. `O=C(NCc1ccccn1)Nc1ccc(Cl)cc1`: the activation factor is 1.1. To `CCCSc1ccc([C@H]2N[C@@](Cc3ccccc3)(C(=O)OC)[C@H]3C(=O)N(C)C(=O)[C@@H]23)cc1` belongs 1.04. Consider `COc1cccc(NC(=O)C2C(c3ccccc3)C2(Cl)Cl)c1` (stereo not given), for which the activation factor is 2.76 (active). The same measure for `O=C(CSc1nnc(Cn2cnc3ccccc32)o1)c1ccccc1`: 0.997; for `COc1ccc(N(C)C(=O)C2CCN(S(=O)(=O)c3cccc4nsnc34)CC2)cc1`: 0.954; for `O=C(O)c1cc(S(=O)(=O)Nc2ccc3cn[nH]c3c2)ccc1Br`: 0.965. The same measure for `O=C(NCCOc1ccccc1Cl)C(=O)Nc1ccccc1`: 0.98; for `Cc1cc(C)c(S(=O)(=O)c2ccccc2)c(OC(=O)c2c(F)cccc2Cl)n1`: 0.919. To `CCOc1ccc(C(CCc2ccccc2)NC(=O)c2ccc(OC)c(OC)c2)cc1OCC` (stereo not given) belongs 2.15 (active).

As to `Cc1ccccc1NC(=O)COc1cccc2c1CCNC2=O`, the activation factor was 0.912. Regarding `CC(C)(C)NS(=O)(=O)c1ccc(NC(=O)NC2CCCCC2)cc1`, the activation factor was 1.7. To `N=c1c2c(-c3ccccc3)c(-c3ccccc3)n(Cc3ccccc3)c2ncn1CCCO` belongs 0.982; to `COc1c(O)cccc1-c1nnn(CCC(=O)OCC(=O)c2ccccc2)n1`, 0.984. The same measure for `COc1cccc(C(=O)NCCSc2ccc(Br)cc2)c1`: 1.14. With `O=C(Nc1cnn(Cc2ccc(Cl)cc2)c1)C1CCCC1`, the activation factor is 0.956. `Cc1noc(C)c1CSc1nc2cc(S(=O)(=O)N3CCOCC3)ccc2o1`: the activation factor was 0.946. The same measure for `CC(NC(=S)Nc1ccc(S(N)(=O)=O)cc1)c1ccc2c(c1)OCO2` (stereo not given): 1.52; for `CN(C)S(=O)(=O)c1cccc(NC(=S)NCc2ccc3c(c2)OCO3)c1`: 2.5 (active); for `Cc1cccc(NC(=S)NC23CN4CN(CN(C4)C2)C3)c1`: 0.962. The same measure for `CN(Cc1ccc(F)cc1)C(=O)COc1ccc2ccccc2c1`: 1. To `CC(NC(=S)Nc1ccccc1)C1COc2ccccc2O1` (stereo not given) belongs 1.67.

On to `Cc1ccc(C)c(NC(=S)NNC(=S)Nc2ccc(C(C)C)cc2)c1`, for which the activation factor was 0.941. With `Cc1cc(=O)n2nc(N3CCCC(C(=O)N4CCN(C)CC4)C3)sc2n1` (stereo not given), the activation factor was 0.986. Consider `COc1ccc(-n2nc(C(=O)NCC(=O)N3CCN(c4ccccc4OC)CC3)c3ccccc3c2=O)c(OC)c1`, for which the activation factor was 1.03. To `COc1cc(NC(=S)NCc2ccc(S(N)(=O)=O)cc2)cc(OC)c1` belongs 1.06. The same measure for `COc1cc(OC)cc(-c2nc3ccccc3c(=O)n2NC(=O)c2cccnc2Cl)c1`: 0.962. To `CN(C)S(=O)(=O)c1cccc(NC(=O)Cc2ccsc2)c1` belongs 1.06; to `O=C(Cn1ncc2c3ccccc3n(Cc3ccccc3)c2c1=O)NCCCN1CCOCC1`, 0.993; to `COc1cc(NC(=O)NCC2CCN(Cc3ccc(C)cc3)CC2)cc(OC)c1OC`, 2.24 (active). Turning to `CN(C)C(=O)N1CCNCC1`, the activation factor was 0.933. The same measure for `Cc1ccc(C)c(CN2CCC(CNC(=O)Nc3ccc(C)c(F)c3)CC2)c1`: 4.63 (active).

For `COc1cccc(NC(=O)C2CCCN2C(=O)OCc2ccccc2)c1` (stereo not given), the activation factor is 0.929. To `CCn1cc(CN2CCC(C(=O)Nc3cccc(-c4cccc(Cl)c4)c3)CC2)c(C)n1` belongs 3.39 (active); to `CC1(C)Cc2cccc(OCC(=O)N3CCN(c4ccc([N+](=O)[O-])cc4)CC3)c2O1`, 0.924; to `O=S(=O)(NCCCc1ccccc1)c1ccc(Br)cc1`, 1.03.

Turning to `Cc1cccc(CN2CCC(CNC(=O)Nc3ccc(F)c(Cl)c3)CC2)c1`, the activation factor is 3.26 (active).

Consider `Cc1noc(C)c1S(=O)(=O)N(CC(=O)NCc1ccc(Cl)cc1)c1ccc2c(c1)OCO2`, for which the activation factor is 1.12.

As to `CN(c1ccccc1)S(=O)(=O)c1cccc(NC(=O)Cc2c(F)cccc2Cl)c1`, the activation factor is 2.3 (active). In the case of `O=C1CCC([N+](=O)[O-])C(c2ccccc2Br)N1` (stereo not given), the activation factor was 1.03. Take `COCCn1c(C)cc(C(=O)CN2c3cccc4cccc(c34)S2(=O)=O)c1C`: the activation factor is 1.06.

As for `COc1cc(CN2CCC(n3nccc3NC(=O)CCCc3ccccc3)CC2)ccc1O`, the activation factor is 1.47. In the case of `Cc1ccc(C)c(S(=O)(=O)N2CCCOC2CNC(=O)C(=O)NC2CCCCC2)c1` (stereo not given), the activation factor is 1.04. The same measure for `Cc1cc(C(=O)NCCc2ccc(Cl)cc2)n(-c2ccccc2)n1`: 1.02. To `CCC(=O)N1c2ccccc2NC2=C(C(=O)CCC2)C1c1ccco1` (stereo not given) belongs 1.01. On to `O=C(Nc1ccccc1)Nc1nnc(COc2ccccc2F)s1`, for which the activation factor is 0.892. With `S=C(NCCCc1ccccc1)Nc1ccc(Br)cc1`, the activation factor was 2.09 (active). The same measure for `COC(=O)c1ccc(NC(=O)C(C)N2C(=O)c3ccccc3C2=O)cc1` (stereo not given): 0.997. The same measure for `COc1ccc(CCNC(=O)C2CCCN(Cc3nc(-c4cccc(Cl)c4)oc3C)C2)cc1OC` (stereo not given): 0.883. The same measure for `C[C@@H](O)c1nc2ccccc2n1N`: 0.944; for `Cc1cc(=O)[nH]c(Nc2cccc(Br)c2)n1`: 1.07. Consider `COCCCNC(=S)NCCNc1nc2cc(C)c(C)cc2cc1C#N`, for which the activation factor was 1.01. To `CCc1nn(CCCC(=O)NC(C)c2ccccc2)c(=O)c2cc3occc3n12` (stereo not given) belongs 0.908; to `CC1CCCN(C(C(=O)Nc2ccc(C(C)C)cc2)c2ccc3c(c2)OCO3)C1` (stereo not given), 2.25 (active); to `CCN1CCN(C(=O)c2cc3cc4ccc(OC)cc4nc3s2)CC1`, 1.07.

On to `Cc1cc(Cl)nc(NC(=O)Nc2cccc(Cl)c2)n1`, for which the activation factor was 0.931. To `O=C(CN1C(=O)NC2(CCCCC2)C1=O)N1CCN(C(=O)c2cccs2)CC1` belongs 0.968; to `CC[C@]12c3[nH]c4ccc(Cl)cc4c3CCN1C(=O)[C@@H](CC(=O)NCCCOC)C[C@@H]2C(=O)N1CCN(C(=O)C2CC2)CC1`, 0.995; to `CCn1cc(CN2CCC(C(=O)Nc3cccc(-c4cccc(Cl)c4)c3)CC2)cn1`, 5.15 (active). The same measure for `Cc1ccc(CN2CCC(n3nccc3NC(=O)CCCc3ccccc3)CC2)o1`: 1.09; for `CC(C)c1cc(C(N)=O)c(NC(=O)c2cccc(COc3ccc(Br)cc3)c2)s1`: 0.925; for `O=C(Nc1cccc(F)c1)NC1CCCc2ccccc21` (stereo not given): 0.963. To `CN(C)S(=O)(=O)c1cccc(NC(=S)N/N=C/C(=O)c2ccccc2)c1` belongs 0.778.

For the origin of these results see PubChem BioAssay AID2805 (Sanford-Burnham Center for Chemical Genomics, 2010).
